Test results reported in ChEMBL document CHEMBL3352055, “Synthesis and structure-activity relationship studies of small molecule disruptors of EWS-FLI1 interactions in Ewing's sarcoma” (J Med Chem, 2014).
The source made the active and inactive calls. The calls are words filed in the database; no cut-off is given here.

How the values were obtained:
[1] = Growth inhibition of human PANC1 cells after 3 days by WST1 assay; assay type: cell-based, PANC-1
How it was run: (§1)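 Cells plated at 5000–15000 per well in colorless medium. TC32 and TC71 grown in RPMI with 10% FBS and 1% HEPES; PANC1 in DMEM with 10% FBS. Compounds or DMSO vehicle added the day after plating. Viable cells measured by MTT or WST-1 after 3 days. GI50 from nonlinear regression.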

[2] = Growth inhibition of human TC71 cells harboring EWS-FLI1 fusion protein after 3 days by WST1 assay; assay type: functional; settings: TC-71, 72 h; how it was run: as §1
[3] = target: Friend leukemia integration 1 transcription factor (Proto-oncogene Fli-1)/RNA-binding protein EWS (Homo sapiens) (UniProt Q01844+Q01543); experiment: (§2) Inhibition of transcriptional activity of full-length EWS-FLI1 (unknown origin) expressed in COS7 cells by NR0B1-luciferase reporter gene assay; assay type: cell-based; settings: COS-7
How it was run: (§3)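 COS7 cells transiently co-transfected with an NR0B1 luciferase reporter carrying EWS-FLI1 binding sites plus full-length EWS-FLI1 or empty pCI-neo vector. Treated 1.5 h after transfection with 0.05–15 μM compound or DMSO. Luciferase read 20 h later, quadruplicate wells, mean ± SD. IC50 from sigmoidal dose–response fit.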

[4] = Growth inhibition of human TC32 cells harboring EWS-FLI1 fusion protein after 3 days by WST1 assay; assay type: functional; settings: TC-32, 72 h; how it was run: as §1
[5] = Cytotoxicity against african green monkey COS7 cells after 48 hrs by WST1 assay; assay type: cell-based; settings: chlorocebus aethiops, cos-7, 48 h
How it was run: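 COS7 cells (monkey kidney, lacking EWS-FLI1) grown in DMEM with 10% FBS. Compound exposure for 48 h, with viability read by WST proliferation assay.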

[6] = target: T1, Friend leukemia integration 1 transcription factor (Proto-oncogene Fli-1)/RNA-binding protein EWS (Homo sapiens, UniProt Q01543+Q01844); experiment: as §2; assay type: cell-based, COS-7; how it was run: as §3
T1 sequence (Q01844 whole entry): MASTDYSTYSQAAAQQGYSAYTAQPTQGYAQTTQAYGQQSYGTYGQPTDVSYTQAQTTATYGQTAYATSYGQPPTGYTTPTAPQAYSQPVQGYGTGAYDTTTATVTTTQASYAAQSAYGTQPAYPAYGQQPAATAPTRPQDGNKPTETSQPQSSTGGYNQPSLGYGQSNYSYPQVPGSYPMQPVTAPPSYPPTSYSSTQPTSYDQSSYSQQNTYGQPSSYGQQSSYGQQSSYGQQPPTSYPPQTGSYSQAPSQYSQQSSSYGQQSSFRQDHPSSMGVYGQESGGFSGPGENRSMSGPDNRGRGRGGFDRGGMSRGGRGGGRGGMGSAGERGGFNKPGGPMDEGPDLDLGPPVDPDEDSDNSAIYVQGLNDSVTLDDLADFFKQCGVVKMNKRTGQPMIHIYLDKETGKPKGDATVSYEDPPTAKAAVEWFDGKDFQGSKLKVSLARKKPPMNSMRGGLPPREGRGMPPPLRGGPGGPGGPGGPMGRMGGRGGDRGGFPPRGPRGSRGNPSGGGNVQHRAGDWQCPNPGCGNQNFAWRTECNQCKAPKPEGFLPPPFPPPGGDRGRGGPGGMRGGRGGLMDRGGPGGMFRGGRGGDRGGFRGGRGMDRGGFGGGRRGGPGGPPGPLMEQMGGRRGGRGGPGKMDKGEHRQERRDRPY
T1 sequence (Q01543 whole entry): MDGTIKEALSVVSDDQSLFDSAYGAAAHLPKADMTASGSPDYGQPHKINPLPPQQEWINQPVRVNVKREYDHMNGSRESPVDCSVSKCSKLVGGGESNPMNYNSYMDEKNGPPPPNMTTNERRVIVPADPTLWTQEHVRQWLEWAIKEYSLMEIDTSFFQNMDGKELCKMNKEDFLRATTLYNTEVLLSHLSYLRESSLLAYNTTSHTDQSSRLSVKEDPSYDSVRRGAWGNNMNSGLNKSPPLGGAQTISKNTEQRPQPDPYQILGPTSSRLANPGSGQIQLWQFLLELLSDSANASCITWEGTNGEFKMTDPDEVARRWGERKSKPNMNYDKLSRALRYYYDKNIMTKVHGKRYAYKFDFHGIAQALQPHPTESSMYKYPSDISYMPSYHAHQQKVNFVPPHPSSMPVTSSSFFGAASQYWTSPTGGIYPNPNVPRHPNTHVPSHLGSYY

[7] = target: T1, Friend leukemia integration 1 transcription factor (Proto-oncogene Fli-1)/RNA-binding protein EWS; experiment: Binding affinity to purified recombinant EWS-FLI1 (unknown origin) after 1 hr by colorimetric phosphatase assay; assay type: protein assay
How it was run: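 His-tagged EWS-FLI1 expressed in BL21 (1 mM IPTG, 2 h at 27 °C) and purified from inclusion bodies by Ni column with on-column refolding. Plates coated overnight with 20 nM protein and blocked with 4% BSA for 1 h at RT. Biotin conjugate (1–100 μM) incubated 1 h, then HRP-streptavidin 1:5000 for 1 h at RT. Phosphatase substrate read at 405 nm. BSA-coated wells used as control. Kd taken from the saturation curve.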

inhibition activity (qualitative call) [3]	IC50 [6] [µM]	Kd [7] [µM]	SMILES	GI50 at 72 h [1] [µM]	GI50 [2] [µM]	GI50 [4] [µM]	Activity [5]
Active	–	–	COc1ccc(C(=O)CC2(O)C(=O)Nc3c(Cl)ccc(Cl)c32)c(OC)c1 (stereo not given)	> 10	2.8	2.6	–
–	–	–	COc1cccc(C(=O)CC2(O)C(=O)Nc3c(Cl)ccc(Cl)c32)c1 (stereo not given)	> 10	> 10	> 10	–
Active	–	–	COc1ccc(C(=O)CC2(O)C(=O)N(C)c3c(Cl)ccc(Cl)c32)cc1 (stereo not given)	> 10	> 10	2.2	–
–	–	–	COc1ccc(C(=O)CC2(O)C(=O)Nc3ccc(Cl)cc32)cc1 (stereo not given)	> 10	> 10	> 10	–
–	–	–	O=C(CC1(O)C(=O)Nc2c(Cl)ccc(Cl)c21)c1ccc(Oc2ccccc2)cc1 (stereo not given)	> 10	> 10	> 10	–
–	–	–	COc1ccc(C(=O)CC2(O)C(=O)Nc3c(F)ccc(F)c32)cc1 (stereo not given)	> 10	> 10	> 10	–
–	–	–	CC(C)Oc1ccc(C(=O)CC2(O)C(=O)Nc3c(Cl)ccc(Cl)c32)cc1 (stereo not given)	> 10	> 10	> 10	–
–	–	–	Nc1ccc(C(=O)CC2(O)C(=O)Nc3c(Cl)ccc(Cl)c32)cc1 (stereo not given)	> 10	> 10	> 10	–
–	–	–	COc1cc(OC)cc(C(=O)CC2(O)C(=O)Nc3c(Cl)ccc(Cl)c32)c1 (stereo not given)	> 10	> 10	9	–
–	–	–	Cc1ccc(C(=O)CC2(O)C(=O)Nc3c(Cl)ccc(Cl)c32)cc1 (stereo not given)	> 10	> 10	> 10	–
inactive	–	–	COc1ccc(C(=O)CC2(OC)C(=O)Nc3c(Cl)ccc(Cl)c32)cc1 (stereo not given)	> 10	> 10	> 10	–
Dose-dependent effect	0.35	–	COc1ccc(C(=O)CC2(O)C(=O)Nc3c(Cl)ccc(Cl)c32)cc1 (stereo not given)	> 10	0.92	0.94	Non-toxic
–	–	–	COc1ccc(C(=O)CC2(O)C(=O)Nc3c(Cl)ccc(Cl)c32)c(OC)c1OC (stereo not given)	> 10	4.4	2.7	–
–	–	–	O=C(CC1(O)C(=O)Nc2c(Cl)ccc(Cl)c21)c1ccc(C(F)(F)F)cc1 (stereo not given)	11	6.9	2.9	–
–	0.15	–	CN(C)c1ccc(C(=O)CC2(O)C(=O)Nc3c(Cl)ccc(Cl)c32)cc1 (stereo not given)	> 10	0.4	0.26	–
–	–	4.8	CN(C(=O)CCCCCNC(=O)CCCC[C@H]1SCC2NC(=O)NC21)c1ccc(C(=O)CC2(O)C(=O)Nc3c(Cl)ccc(Cl)c32)cc1 (stereo not given in full)	–	–	–	–
–	–	–	COc1ccc(C(=O)CC2(O)C(=O)Nc3cccc(Cl)c32)cc1 (stereo not given)	> 10	> 10	> 10	–

inhibition activity (qualitative call) [3]	IC50 [6] [µM]	Kd [7] [µM]	SMILES	GI50 at 72 h [1] [µM]	GI50 [2] [µM]	GI50 [4] [µM]	Activity [5]
–	0.77	–	COc1ccc(C(=O)CC2(O)C(=O)Nc3c(OC)ccc(OC)c32)cc1 (stereo not given)	> 10	0.94	1	–
–	–	–	N#Cc1ccc(C(=O)CC2(O)C(=O)Nc3c(Cl)ccc(Cl)c32)cc1 (stereo not given)	> 10	> 10	> 10	–
–	0.18	–	CNc1ccc(C(=O)CC2(O)C(=O)Nc3c(Cl)ccc(Cl)c32)cc1 (stereo not given)	> 10	0.39	0.34	–
–	–	–	O=C(CC1(O)C(=O)Nc2c(Cl)ccc(Cl)c21)c1ccc(I)cc1 (stereo not given)	> 10	> 10	> 10	–
–	–	–	COc1ccc(C(=O)CC2(O)C(=O)Nc3ccccc32)cc1 (stereo not given)	> 10	> 10	> 10	–
–	–	–	COc1ccc(C(=O)CC2(O)C(=O)Nc3c(Cl)cccc32)cc1 (stereo not given)	> 10	> 10	> 10	–
–	–	–	COc1ccc(C(=O)CC2(O)C(=O)N(c3ccccc3)c3c(Cl)ccc(Cl)c32)cc1 (stereo not given)	> 10	> 10	> 10	–
Active	–	–	CCOc1ccc(C(=O)CC2(O)C(=O)Nc3c(Cl)ccc(Cl)c32)cc1 (stereo not given)	> 10	3.57	2.7	–
–	–	–	O=C(CC1(O)C(=O)Nc2c(Cl)ccc(Cl)c21)c1ccccc1 (stereo not given)	> 10	> 10	> 10	–
inactive	–	–	COc1ccccc1C(=O)CC1(O)C(=O)Nc2c(Cl)ccc(Cl)c21 (stereo not given)	> 10	> 10	> 10	–
–	–	–	COc1ccc(C(=O)CC2(O)C(=O)Nc3c(C)ccc(C)c32)cc1 (stereo not given)	> 10	> 10	> 10	–
–	–	–	O=C(CC1(O)C(=O)Nc2c(Cl)ccc(Cl)c21)c1ccc(F)cc1 (stereo not given)	> 10	> 10	> 10	–
–	–	–	COc1ccc(C(=O)CC2(O)C(=O)Nc3cc(Cl)c(Cl)cc32)cc1 (stereo not given)	> 10	> 10	> 10	–
Active	–	–	COc1ccc(C(=O)CC2(OC)C(=O)N(C)c3c(Cl)ccc(Cl)c32)cc1 (stereo not given)	> 10	> 10	> 10	–
–	0.33	–	CSc1ccc(C(=O)CC2(O)C(=O)Nc3c(Cl)ccc(Cl)c32)cc1 (stereo not given)	> 10	0.91	0.98	–
–	–	–	COc1cccc(C(=O)CC2(O)C(=O)Nc3c(Cl)ccc(Cl)c32)c1OC (stereo not given)	> 10	> 10	> 10	–
